Data on 16 compounds can be found in ChEMBL document CHEMBL1145051, “Synthesis and biological evaluation of 3-alkoxy analogues of flavone-8-acetic acid” (J Med Chem, 2003).

The term IC50 denotes the midpoint of a concentration-inhibition curve.

Assay [1] concerns 2008. Briefly: Direct cytotoxicity against the selected tumor cell line 2008 was determined especially on ovarian adenocarcinoma derived cells; not detected. The format is functional, cell-based, Homo sapiens.
The species named for assay [2] is Mus musculus. As to the kind of experiment: Indirect antitumor effect was measured as cytotoxicity with murine macrophages pretreated with compounds. It is filed as functional. The method in brief:
(§1)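 Resident mouse peritoneal macrophages (heparinised PBS lavage, 2 h adherence) plated at 1 × 10^4 cells/well with a range of drug concentrations, triplicate wells, 24 h. Medium removed, C13* cells (2 × 10^3/well) added, cocultured 24 h. Lysis by MTT; specific cytotoxicity = [OD(macrophages+C13*) − OD(macrophages)]/OD(C13*). Three experiments; IC50 by Litchfield–Wilcoxon.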

In assay [3] the test system is LoVo. As to the kind of experiment: In vitro cytotoxicity against the selected tumor cell line LoVoS arising from human colon adenocarcinoma was determined; not detected. It is filed as functional, cell-based.
Assay [4] in a line: Potency ratio was determined against human monocytes versus DMXAA (Dimethylxanthenone-4-acetic acid). It is filed as functional. The procedure, abridged:
(§2)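 Ratio of reference IC50 (FAA or DMXAA) to analogue IC50 in the effector-cell coculture assay: mouse peritoneal macrophages or adherent human PBMC pretreated 24 h with drug, then C13* target cells added for 24 h, lysis by MTT. IC50 and ratios by Litchfield–Wilcoxon; three experiments in triplicate.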

Assay [5] in a line: Indirect antitumor effect was measured as cytotoxicity with human monocytes pretreated with compounds. The format is functional. The method in brief:
(§3)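 Adherent human PBMC (Ficoll isolation, 2 h adherence, washed) pretreated 24 h with 25, 50, 100 μM in RPMI 1640/5% FCS, triplicate wells. Medium removed, C13* cells (2 × 10^3/well) cocultured 24 h, read by MTT. Three experiments; IC50 by Litchfield–Wilcoxon.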

A short description of assay [6]: Potency ratio was determined against murine macrophages versus FAA (Flavone acetic acid). The format is functional. The procedure, abridged:
as §2

Assay [7] is described as follows: cPotency ratio was determined against macrophages; more potent. It is filed as functional. The method in brief: as §2
The test system of assay [8] is LoVo. As to the kind of experiment: In vitro cytotoxicity against the selected tumor cell line LoVoR arising from human colon adenocarcinoma was determined; not detected. The format is functional, cell-based.
Assay [9] deals with C13. As to the kind of experiment: Direct cytotoxicity against the selected tumor cell line c13* was determined especially on ovarian adenocarcinoma derived cells. The settings on record: Homo sapiens. It is filed as functional, cell-based.
Assay [10] can be described thus: Potency ratio was determined against C13 cell line versus FAA (Flavone acetic acid); less potent. It is filed as functional. The method in brief:
(§4)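 Ratio IC50(FAA)/IC50(analogue) from direct 24 h MTT cytotoxicity on the named line (LoVo S, LoVo R, 2008 or C13*), concentrations up to 500 μM. IC50 values and 95% confidence limits by Litchfield–Wilcoxon method; three experiments in triplicate.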

Assay [11] in a line: Indirect antitumor effect was measured as cytotoxicity against human monocytes; not detected. The format is functional. The procedure, abridged:
as §3

Assay [12] is described as follows: Potency ratio was determined against LoVoS versus FAA (Flavone acetic acid). It is filed as functional. The procedure, abridged:
as §4

Assay [13] concerns C13. As to the kind of experiment: Direct cytotoxicity against the selected tumor cell line c13* was determined especially on ovarian adenocarcinoma derived cells; not detected. The format is functional, cell-based, Homo sapiens.
Assay [14] concerns LoVo. As to the kind of experiment: In vitro cytotoxicity against the selected tumor cell line LoVoS arising from human colon adenocarcinoma was determined. The format is functional, cell-based.
In assay [15] the test system is LoVo. Briefly: In vitro cytotoxicity against the selected tumor cell line LoVoR arising from human colon adenocarcinoma was determined. It is filed as functional, cell-based.
Assay [16] is described as follows: Potency ratio was determined against LoVoR versus FAA (Flavone acetic acid); less potent. It is filed as functional. The procedure, abridged: as §4
A short description of assay [17]: Potency ratio was determined against human monocytes versus DMXAA (Dimethylxanthenone-4-acetic acid); less potent. It is filed as functional. The method in brief: as §2
The species entered for assay [18] is Mus musculus. As to the kind of experiment: Indirect antitumor effect was measured as cytotoxicity against murine macrophages; not detected. The format is functional. The procedure, abridged:
as §1

Assay [19] can be described thus: Potency ratio was determined against macrophages; more potent. The format is functional. The procedure, abridged:
as §2

A short description of assay [20]: Potency ratio was determined against human monocytes versus DMXAA (Dimethylxanthenone-4-acetic acid); more potent. The format is functional. The method in brief: as §2
The nature of assay [21]: Potency ratio was determined against LoVoR versus FAA (Flavone acetic acid). It is filed as functional. The procedure, abridged: as §4
A short description of assay [22]: Potency ratio was determined against 2008 cell line versus FAA (Flavone acetic acid); less potent. It is filed as functional. The method in brief:
as §4

For assay [23], the system named is 2008. As to the kind of experiment: Direct cytotoxicity against the selected tumor cell line 2008 was determined especially on ovarian adenocarcinoma derived cells. The settings on record: Homo sapiens. The format is functional, cell-based.
Assay [24] relates to C13. As to the kind of experiment: cDirect cytotoxicity against the selected tumor cell line c13* was determined especially on ovarian adenocarcinoma derived cells. The settings on record: Homo sapiens. It is filed as functional, cell-based.
Assay [25] is described as follows: Potency ratio was determined against macrophages. It is filed as functional. The procedure, abridged: as §2
Assay [26] deals with LoVo. As to the kind of experiment: In vitro cytotoxicity against the selected tumor cell line LoVoR arising from human colon adenocarcinoma was determined.
Assay [27] is described as follows: Potency ratio was determined against 2008 cell line versus FAA (Flavone acetic acid). The format is functional. The method in brief: as §4
The nature of assay [28]: Potency ratio was determined against C13 cell line versus FAA (Flavone acetic acid). It is filed as functional. The method in brief:
as §4

SMILES strings stand for the structures.

With `COc1c(-c2ccc(Cl)cc2)oc2c(CC(=O)O)cccc2c1=O`, the IC50 result was “not detected” in [1]; 293 µM in assay [2]; “not detected” in assay [3]; 105 µM in assay [5]; “not detected” in [8]; 350 µM in assay [9]. Further, the Potency ratio is on record as 1.3 in assay [4], 0.9 in assay [6], 2.8 in assay [7] and 0.7 in [10].
In the case of `CCOc1c(-c2ccccc2)oc2c(CC(=O)O)cccc2c1=O`, the IC50 result is “not detected” in [11]; “not detected” in [1]; 431 µM in assay [2]; “not detected” in [13]; 611 µM in assay [14]; “not detected” in assay [8]. Besides, the Potency ratio was determined as 0.9 in assay [12] and 0.7 in [6].
For `COc1c(-c2ccccc2Cl)oc2c(CC(=O)O)cccc2c1=O`, the IC50 entry is “not detected” in assay [11]; “not detected” in [1]; 284 µM in assay [2]; “not detected” in assay [13]; 780 µM in assay [15]; 605 µM in [14]. Besides, the Potency ratio amounted to 0.9 in [12], 1 in assay [6] and 0.5 in assay [16].
On to `COc1c(-c2cccs2)oc2c(CC(=O)O)cccc2c1=O`, for which, in assay [17], the Potency ratio is recorded as 0.6. The IC50 result was “not detected” in assay [1]; “not detected” in assay [3]; “not detected” in assay [13]; 213 µM in assay [5]; “not detected” in [18]; “not detected” in [8].
As to `COc1c(-c2cccc(C)c2)oc2c(CC(=O)O)cccc2c1=O`, the IC50 result in assay [1] is “not detected”; in [2] it was 234 µM; in assay [13], “not detected”; in assay [5] it was 113 µM; in assay [15] it was 648 µM; in assay [14], 697 µM. The Potency ratio turned out to be 0.8 in [12]; 1.2 in [4]; 1.2 in assay [6]; 0.6 in assay [16]; 2.1 in assay [19].
`COc1c(-c2cccc(Cl)c2)oc2c(CC(=O)O)cccc2c1=O`: the IC50 result in assay [1] was “not detected”; in [2], 239 µM; in assay [13] it was “not detected”; in assay [5] it was 36.8 µM; in [14], 534 µM; in assay [8] it was “not detected”. Also, the Potency ratio in assay [12] was determined as 1; in assay [20] it was 3.7; in [6], 1.2; in assay [19], 6.5.
For `COc1c(-c2cccc(C(F)(F)F)c2)oc2c(CC(=O)O)cccc2c1=O`, the IC50 result is “not detected” in [1]; “not detected” in [3]; “not detected” in assay [13]; 18.3 µM in assay [5]; 532 µM in [15]; “not detected” in assay [18]. Moreover, the Potency ratio came to 7.3 in assay [20] and 0.7 in assay [21].
`COc1c(-c2ccc(F)cc2)oc2c(CC(=O)O)cccc2c1=O`: in assay [17], the Potency ratio turned out to be 0.3. In addition, the IC50 entry is “not detected” in assay [1]; “not detected” in assay [3]; “not detected” in assay [13]; 436 µM in assay [5]; “not detected” in assay [18]; “not detected” in assay [8].
In the case of `COc1c(-c2ccccc2C)oc2c(CC(=O)O)cccc2c1=O`, the IC50 entry in assay [1] is “not detected”; in [2], 248 µM; in assay [3], “not detected”; in assay [5] it was 127 µM; in [9], 524 µM. Besides, the Potency ratio turned out to be 1 in assay [4], 1.1 in [6], 1.9 in assay [19] and 0.4 in assay [10].
Take `COc1cccc(-c2oc3c(CC(=O)O)cccc3c(=O)c2OC)c1`: the IC50 result in assay [11] was “not detected”; in assay [1], “not detected”; in assay [2], 182 µM; in assay [13], “not detected”; in assay [15], 514 µM; in [14] it was 829 µM. Further, the Potency ratio in assay [12] amounted to 0.7; in [6], 1.6; in assay [16], 0.7.
For `COc1c(-c2ccccc2)oc2c(CC(=O)O)cccc2c1=O`, the IC50 result in assay [1] is “not detected”; in assay [15], 627 µM; in assay [14] it was 719 µM; in assay [9], 757 µM. The Potency ratio was 0.8 in [12], 0.6 in assay [16] and 0.3 in assay [10].
For `COc1c(-c2ccc(C)cc2)oc2c(CC(=O)O)cccc2c1=O`, the IC50 entry is “not detected” in assay [11]; “not detected” in assay [1]; 164 µM in assay [2]; 570 µM in [15]; 632 µM in [14]; 806 µM in [9]. Further, the Potency ratio in assay [12] was found to be 0.9; in assay [6] it was 1.7; in assay [21] it was 0.7; in assay [10], 0.3.
Turning to `COc1ccc(-c2oc3c(CC(=O)O)cccc3c(=O)c2OC)cc1`, the Potency ratio was 0.9 in assay [12]; 0.7 in assay [22]; 0.7 in assay [4]; 1.2 in [6]; 0.7 in assay [16]; 1.3 in assay [25]. For the same compound, the Potency ratio in [10] stood at 0.4. In addition, the IC50 in [2] stood at 238 µM; in assay [23], 625 µM; in assay [5], 181 µM; in [15], 556 µM; in assay [24], 548 µM; in assay [14], 601 µM.
In the case of `COc1ccccc1-c1oc2c(CC(=O)O)cccc2c(=O)c1OC`, the IC50 result is “not detected” in assay [1]; 794 µM in [26]; “not detected” in assay [13]; 193 µM in [5]; “not detected” in assay [18]; 980 µM in [14]. Besides, the values for the Potency ratio in assay [12], in assay [4] and in assay [16] were 0.6, 0.7 and 0.5, respectively.
`O=C(O)Cc1cccc2c(=O)cc(-c3ccccc3)oc12` [MITOFLAXONE]: the IC50 result in assay [11] was “not detected”; in [2], 285 µM; in assay [23], 421 µM; in [15], 378 µM; in assay [14], 564 µM; in [9], 233 µM. Besides, the Potency ratio in assay [12] was 1; in [27] it was 1; in assay [6] it was 1; in assay [21], 0.6; in assay [28], 1.
With `CC(C)Oc1c(-c2ccccc2)oc2c(CC(=O)O)cccc2c1=O`, the IC50 result in [11] is “not detected”; in assay [1] it was “not detected”; in assay [2], 225 µM; in [13], “not detected”; in assay [15], 407 µM; in [14], 815 µM. Further, the Potency ratio is 0.7 in assay [12], 1.3 in [6] and 0.9 in assay [21].
